From PubChem BioAssay
An excerpt weighted towards active compounds, which were near 4% of everything screened.
TAAR1 antag – human TAAR1 antagonism | Q96RJ0 | CHO RD-HGA16 TAAR1, Fluo-8 calcium fluorescence, antagonist | inhibition, % at 3 µM | 360,000 compounds, 1.5% hits | AID 624466;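 active = inhibition above a per-plate cutoff, the mean inhibition of test compounds on that plate plus 3 SD, cut at about 49% in these data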;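 also: 0% = DMSO plus EC80 beta-PEA response and 100% = DMSO alone without agonist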
Target sequence (Q96RJ0 whole entry, looked up): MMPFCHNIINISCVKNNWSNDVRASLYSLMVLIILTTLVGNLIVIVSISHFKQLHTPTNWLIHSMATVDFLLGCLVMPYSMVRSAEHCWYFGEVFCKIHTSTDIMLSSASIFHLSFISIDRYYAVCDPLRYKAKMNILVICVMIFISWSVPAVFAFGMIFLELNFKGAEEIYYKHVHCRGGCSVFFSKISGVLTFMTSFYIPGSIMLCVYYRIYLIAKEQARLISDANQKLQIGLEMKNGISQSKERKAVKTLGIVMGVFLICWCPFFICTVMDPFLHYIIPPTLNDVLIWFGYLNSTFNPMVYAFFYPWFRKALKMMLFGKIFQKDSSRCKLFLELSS
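Test system: RD-HGA16 CHO cells with stable hTAAR1 and Gα16 / Probe or stimulus: EC80 β-phenethylamine stimulus / Times: seeding 17-24 h prior, 75-min 37 °C, 30-min RT dye loading / Detection: Fluo-8 calcium-sensitive fluorescence / Read-out basis: % inhibition scaled between DMSO and EC80 PEA controls / Repeats: singlicate, one well per test compound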
DAGLB inhibitor – diacylglycerol lipase beta (human) inhibition; HEK293T DAGLB membrane lysate, EnzChek fluorogenic substrate; inhibition, % at 5.17 µM; 340,000 compounds, 0.059% hits; in the data active = inhibition above about 34%;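 also: 0% = enzyme with vehicle and 100% = wells lacking enzyme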
MPTP block – permeability transition pore inhibition; inhibition, % at 10 µM; 360,000 compounds, 1.4% hits; isolated mouse mitochondria, Ca2+ swelling absorbance, 30 min;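 active = inhibition of 50% or more, scaled per plate between neutral and stimulator controls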;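 also: 0% = DMSO wells given calcium and 100% = 1 mM EGTA wells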
GPR7 antagonist – human neuropeptides B/W receptor 1 antagonism; P48145; AID 1861; 290,000 compounds, 1.1% hits; inhibition, % at 4.4 µM; GPR7-expressing cells, fluorescence antagonist assay; in the data active = inhibition above about 16%, passing the limit was not always enough;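 also: cells stimulated with the agonist NPW; 0% = agonist with vehicle and 100% = vehicle without agonist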
Target sequence (P48145 whole entry, looked up): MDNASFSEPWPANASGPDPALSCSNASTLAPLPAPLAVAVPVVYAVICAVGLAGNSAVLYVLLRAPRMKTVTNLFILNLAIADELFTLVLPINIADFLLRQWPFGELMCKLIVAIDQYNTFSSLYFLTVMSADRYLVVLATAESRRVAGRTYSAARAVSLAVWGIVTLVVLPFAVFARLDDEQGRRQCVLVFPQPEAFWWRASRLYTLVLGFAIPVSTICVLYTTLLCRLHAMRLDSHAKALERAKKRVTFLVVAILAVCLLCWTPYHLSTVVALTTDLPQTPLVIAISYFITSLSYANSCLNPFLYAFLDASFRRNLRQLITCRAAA
TAAR1 agonist – human TAAR1 agonism; Q96RJ0; CHO RD-HGA16 TAAR1, Fluo-8 calcium fluorescence; vehicle wells 0%, saturating PEA agonist 100%; activation, % at 3 µM; 360,000 compounds, 0.99% hits;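 active = activation above the mean activation of all test compounds in the run plus 3 SD, cut at about 38% in these data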
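Test system: RD-HGA16 (CHO) cells co-expressing Gα16 and hTAAR1 | Doses: Single dose, 3 µM | Schedule: 17-24 h seeding, 75 min 37 °C dye, 30 min RT | Evaluation: % activation from peak over basal fluorescence ratio, DMSO-to-PEA scaled | Technique: Kinetic Fluo-8 calcium fluorescence | Benchmarks: Low control DMSO, high control PEA (EC100)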
* = called active by the depositor; . = no result given.

SMILES | TAAR1 antag | DAGLB inhibitor | MPTP block | GPR7 antagonist | TAAR1 agonist
Cc1cc(=O)oc2c3c(cc(OCC(=O)Nc4ccc(CCO)cc4)c12)OC(C)(C)CC3 | 51* | -2 | -1 | 20 | 0
CC1(C(=O)Nc2ccc3c(c2)OCO3)CCN1C(=O)CCC1CCCC1 (centres undefined) | -21 | . | 0 | . | 1
O=C(Nc1cccs1)Nc1ccc(F)cc1F | -10 | 2 | 18 | 1 | 39*
O=C(CCl)NC(Cc1ccccc1)C(=O)OCC(=O)c1ccc(-c2ccccc2)cc1 (centres undefined) | 60* | 2 | -1 | . | 5
Cc1onc(-c2ccccc2)c1C(=O)Nc1nc(-c2ccc(F)c(F)c2)cs1 | -2 | -6 | 3 | -24 | 39*
CN(C)C(CNC(=O)c1ccc(C2SCCS2)cc1)c1ccccc1 (centres undefined) | -18 | -2 | -3 | -7 | 38*
COC(=O)c1ccc(CSc2nnc(N)s2)cc1 | 12 | -6 | -1 | 19* | 8
O=C(CSc1ncccc1C(=O)O)NCCC1=CCCCC1 | 77* | 0 | 1 | -8 | 96*
Cc1ccc(-c2ccc(CN3C(CC(C)C)C(=O)N(Cc4cn(CCC5OCCO5)nn4)CCS3(=O)=O)cc2)cc1 (centres undefined) | 55* | -1 | -2 | . | 8
COC(=O)[C@H](Cc1ccccc1)N[C@H](c1ccc(OC)cc1)[C@@H](O)Cc1ccccc1 | 6 | . | . | . | 0
CC(Oc1ccc(C#N)cc1)C(=O)Nc1ccc(-n2cnnn2)cc1 (centres undefined) | 17 | 1 | -1 | . | 44*
COc1ccc(N(C)S(=O)(=O)c2cccc(C(=O)OCC(=O)NCc3ccccc3OC)c2)cc1 | 57* | 2 | 5 | 19* | 11
Cc1cccc(N2CCN(C(=O)c3ccc(CS(=O)(=O)c4ccccc4C)o3)CC2C)c1 (centres undefined) | 50* | 0 | 7 | 11 | 14
CC1CCCCC1NC(=O)C1CCC(CNS(=O)(=O)c2ccc3c(c2)C(C)(C)C(=O)N3C)CC1 (centres undefined) | 0 | . | -2 | . | 1
COc1cccc(N(C(=O)c2ccco2)c2nc(-c3sc(NC(=O)c4ccco4)nc3C)cs2)c1 | 51* | 2 | -1 | -11 | 14
CC1(c2nnnn2Cc2ccccc2)CCC(=O)N1Cc1cccnc1 (centres undefined) | -11 | . | -1 | . | 1
O=C(COc1ccc(C(=O)c2ccccc2)cc1)Nc1ncccc1O | 9 | -4 | -1 | -6 | 5
O=[N+]([O-])c1ccc2nc(-c3cccnc3)[nH]c2c1 | 8 | 2 | -1 | -5 | 7
CCCC#Cc1ccc2c(c1)O[C@H](CN(C)S(=O)(=O)c1cccc(OC)c1)[C@H](C)CN([C@H](C)CO)S2(=O)=O | 21 | -1 | -1 | . | 1
O=C(/C=C/c1cn(-c2ccccc2)nc1-c1cccnc1)N1CCCCC1 | 10 | -4 | 3 | -1 | 5
COC1OC(COCc2ccccc2)C2OC(C)(C)OC2C1O (centres undefined) | -10 | . | . | . | 0
COc1ccc(-c2cc(NC(C)=O)c3ncc(-c4ccccc4)n3c2)cc1OC | 17 | . | 1 | . | 6
O=C(Cn1c(=O)n(CCc2c[nH]c3ccccc23)c(=O)c2cccnc21)Nc1ccccc1F | 52* | 0 | 0 | -5 | 12
Cc1ccc(CSc2ncn(-c3ccccc3)n2)cc1 | 8 | -9 | 2 | -2 | 10
CCCN1C(=O)/C(=C/c2ccc(N3CCCC3)c(C)c2)NC1=S | 99* | -132 | 6 | 4 | 129*
SMILES | TAAR1 antag | DAGLB inhibitor | MPTP block | GPR7 antagonist | TAAR1 agonist
CC1(C(=O)Nc2cnc3ccccc3c2)CCN1Cc1ccccc1OC(F)F (centres undefined) | 62* | . | 1 | . | 4
CCn1c(SCC(=O)Nc2ccc3[nH]c(=O)[nH]c3c2)nc2ccccc21 | -5 | 0 | 0 | . | 0
Cc1ccccc1-c1ccc2c(c1)[C@@H]1C[C@H]3[C@@H](CN1CC2)[C@H](C)ON3C | -35 | . | . | . | 2
O=C(c1ccc(-c2ccc([N+](=O)[O-])cc2Cl)o1)N1CCOCC1 | 3 | 1 | -1 | 20* | 1
COc1ccc(OC)c(S(=O)(=O)N2CCC(C(=O)Nc3ccc(C)c(C)c3)CC2)c1 | 61* | -5 | 7 | -13 | 31
COC(=O)c1ccc2c(c1)c(-c1ccccc1)c(-c1ccccc1)n2C | 9 | -14 | 1 | . | 0
O=C(Cn1cc(COc2ccc(Cl)c(Cl)c2)nn1)NS(=O)(=O)c1ccccc1OC(F)(F)F | -14 | . | 0 | . | 9
CN1OC[C@@H]2CN(C(=O)C(C)(C)C)[C@H](c3cccc(Oc4ccccc4)c3)C[C@@H]21 | 10 | 0 | 0 | . | 0
O=C(Nc1ccn(CCCNCC(c2ccccc2)c2ccccc2)c(=O)n1)OCc1ccccc1 | -8 | 0 | -1 | . | 4
CC(C)CNC(=O)Nc1ccc(F)c(Cl)c1 | 1 | -4 | 36 | -14 | 14
Cc1ccc(C(C)C)c(OCCCN2CCc3ccccc3C2)c1 | -2 | -19 | 2 | -15 | 23
COC(=O)c1cccc2c([N+](=O)[O-])c(NC(C)=O)cc(C(=O)OC)c12 | -2 | . | . | . | 0
c1ccc(-c2ccc(-n3ccnc3)cc2)cc1 | -10 | -4 | 1 | 14 | 3
COc1ccnc(Oc2cccc(C(F)(F)F)c2)c1C(=O)N/C=N/OCc1ccccc1F | 54* | -7 | 0 | -13 | 19
CC(=O)c1cccc(NC(=S)N2CCC(Cc3ccccc3)CC2)c1 | 9 | 2 | -1 | -8 | 2
CCN(CC)c1ccc2cc(C=O)c(=O)oc2c1 | 36 | -70 | 2 | 4 | 73*
C[C@@H](C(=O)NCc1ccccc1)[C@H]1C[C@]1(C)[C@H](NC(=O)OCc1ccccc1)c1ccccc1 | 62* | -8 | 0 | 17 | 13
COc1cccc2c1C1COC3C4CC(C(=O)O)C(C(C2)N13)N4C (centres undefined) | -3 | -1 | -1 | . | 0
N#CC1=C2SCC(O)(c3ccccc3)N2C(=O)CC1c1cccs1 (centres undefined) | 7 | 0 | -1 | 17* | 33
COc1ccc(NC(=O)c2cc(-c3cc(F)ccc3OC(C)C)n[nH]2)c(C)c1 | 86* | . | -1 | . | 45*
CC(=O)Nc1ccc(S(=O)(=O)N(C)c2ccc(OCC(=O)Nc3ccccc3C(C)=O)cc2)cc1 | 55* | 1 | -2 | . | 13
COc1ccc(OC)c(S(=O)(=O)N(C)CC(=O)N2CCc3ccccc3C2)c1 | 13 | -1 | 1 | -7 | 45*
C/C=C/c1cccc(-c2nc(C(=O)NC3Cc4ccccc4C3)cc3c2[C@@H](CCO)N(C(C)=O)C3)c1 | -6 | . | 0 | . | 5
O=C(CSc1nc2ccc(N3CCOCC3)cc2c(=O)n1CCc1ccccc1)NCC1CCCO1 (centres undefined) | 52* | 2 | -7 | 3 | 11
